The record followed here is ChEMBL document CHEMBL4007505 (J Med Chem, 2017).

The target in experiment [1] is T1, Alpha-1B adrenergic receptor (Homo sapiens, UniProt P35368).
T1 sequence (P35368 whole entry): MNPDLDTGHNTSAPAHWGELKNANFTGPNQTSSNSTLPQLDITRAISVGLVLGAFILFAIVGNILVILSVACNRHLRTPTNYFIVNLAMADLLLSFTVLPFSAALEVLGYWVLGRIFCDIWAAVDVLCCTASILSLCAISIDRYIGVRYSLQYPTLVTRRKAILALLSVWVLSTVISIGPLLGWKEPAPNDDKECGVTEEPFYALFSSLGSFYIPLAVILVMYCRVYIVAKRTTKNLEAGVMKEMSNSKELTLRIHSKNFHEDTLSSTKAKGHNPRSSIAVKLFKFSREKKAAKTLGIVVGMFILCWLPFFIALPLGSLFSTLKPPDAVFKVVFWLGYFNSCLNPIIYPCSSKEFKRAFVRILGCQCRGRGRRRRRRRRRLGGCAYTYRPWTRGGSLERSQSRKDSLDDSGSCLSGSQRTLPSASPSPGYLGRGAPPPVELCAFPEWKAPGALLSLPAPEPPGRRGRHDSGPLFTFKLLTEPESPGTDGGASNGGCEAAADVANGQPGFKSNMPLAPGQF
Put plainly: Displacement of [3H]Prazosin from human adrenergic alpha1B receptor.

Experiment [2] has as its target T2, Alpha-2C adrenergic receptor (Homo sapiens, UniProt P18825).
T2 sequence (P18825 whole entry): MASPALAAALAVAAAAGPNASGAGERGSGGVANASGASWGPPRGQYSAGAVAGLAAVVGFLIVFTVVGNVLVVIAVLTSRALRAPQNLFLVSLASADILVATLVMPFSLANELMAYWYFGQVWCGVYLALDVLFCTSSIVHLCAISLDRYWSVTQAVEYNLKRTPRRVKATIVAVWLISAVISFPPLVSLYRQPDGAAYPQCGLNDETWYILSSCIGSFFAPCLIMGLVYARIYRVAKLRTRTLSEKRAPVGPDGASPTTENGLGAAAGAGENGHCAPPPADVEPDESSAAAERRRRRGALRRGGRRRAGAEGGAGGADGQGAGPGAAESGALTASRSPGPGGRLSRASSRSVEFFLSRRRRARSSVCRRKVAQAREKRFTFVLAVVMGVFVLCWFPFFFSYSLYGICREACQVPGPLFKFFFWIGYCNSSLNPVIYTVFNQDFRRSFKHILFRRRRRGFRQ
Put plainly: Displacement of [3H]Rauwolscine from human adrenergic alpha2C receptor. Background: Loss of bound radioactivity is the signal in a displacement assay; it reports binding, not function.

Experiment [3] deals with T3, Sodium-dependent dopamine transporter (Homo sapiens, UniProt Q01959). In words: Enhancing of [125I]RTI-55 binding to recombinant human DAT expressed in HEK293 cell membranes preincubated for 10 mins followed by radioligand addition measured after 90 mins by micro beta scintillation counting analysis. Also on record: concentration or dose not given beside the values. An outline of the steps:
(§1)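 Membranes of HEK-293 cells stably expressing hDAT, hNET or hSERT. […] Compound preincubated 10 min at room temperature, then [125I]23 (40-80 pM final) or [3H]26 (1-3 nM for DAT and NET, 10-13 nM for SERT) added. Incubated 90 min at room temperature in the dark, then filtered. EC50 or Ki; mean ± SEM.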

In experiment [4] the target is Alpha-2B adrenergic receptor (Homo sapiens, UniProt P18089). In words: Displacement of [3H]Rauwolscine from human adrenergic alpha2B receptor.
Alpha-2B adrenergic receptor, sequence (P18089 whole entry): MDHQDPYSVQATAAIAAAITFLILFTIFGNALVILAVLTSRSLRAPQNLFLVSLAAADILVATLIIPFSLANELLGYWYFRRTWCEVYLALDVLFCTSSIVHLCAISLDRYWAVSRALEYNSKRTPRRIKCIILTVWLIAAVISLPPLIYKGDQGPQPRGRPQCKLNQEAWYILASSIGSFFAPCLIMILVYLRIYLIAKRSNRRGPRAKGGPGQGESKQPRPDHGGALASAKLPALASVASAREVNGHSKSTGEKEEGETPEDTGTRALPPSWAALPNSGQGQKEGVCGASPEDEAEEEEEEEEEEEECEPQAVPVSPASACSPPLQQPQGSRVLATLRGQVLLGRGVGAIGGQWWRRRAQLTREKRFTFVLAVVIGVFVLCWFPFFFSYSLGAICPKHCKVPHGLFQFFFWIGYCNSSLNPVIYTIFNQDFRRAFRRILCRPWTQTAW
In another experiment the target is T4, Adenosine receptor A3 (Mus musculus, UniProt Q61618).
T4 sequence (Q61618 whole entry): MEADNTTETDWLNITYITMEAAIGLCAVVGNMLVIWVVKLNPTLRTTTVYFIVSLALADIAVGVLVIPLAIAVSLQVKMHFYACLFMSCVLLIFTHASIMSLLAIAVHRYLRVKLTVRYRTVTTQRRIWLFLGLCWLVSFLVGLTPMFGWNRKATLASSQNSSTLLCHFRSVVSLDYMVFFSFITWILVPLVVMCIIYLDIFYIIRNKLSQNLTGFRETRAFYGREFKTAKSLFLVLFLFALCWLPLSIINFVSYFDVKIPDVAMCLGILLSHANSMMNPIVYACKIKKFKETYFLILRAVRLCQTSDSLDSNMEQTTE
In words: Displacement of [125I]N6-(4-amino-3-iodobenzyl)adenosine-5'-N-methyluronamide from mouse A3AR expressed in HEK293T cells pre-incubated for 10 mins before radioligand addition and measured 90 mins after radioligand addition by micro beta scintillation counting analysis relative to control. The format is cell-based.

Experiment [5] deals with T5, Sodium-dependent serotonin transporter (Homo sapiens, UniProt P31645). Put plainly: Enhancing of [3H]mazindol binding to recombinant human SERT expressed in HEK293 cell membranes preincubated for 10 mins followed by radioligand addition measured after 90 mins by micro beta scintillation counting analysis.
Target sequence in this assay (P31645 whole entry): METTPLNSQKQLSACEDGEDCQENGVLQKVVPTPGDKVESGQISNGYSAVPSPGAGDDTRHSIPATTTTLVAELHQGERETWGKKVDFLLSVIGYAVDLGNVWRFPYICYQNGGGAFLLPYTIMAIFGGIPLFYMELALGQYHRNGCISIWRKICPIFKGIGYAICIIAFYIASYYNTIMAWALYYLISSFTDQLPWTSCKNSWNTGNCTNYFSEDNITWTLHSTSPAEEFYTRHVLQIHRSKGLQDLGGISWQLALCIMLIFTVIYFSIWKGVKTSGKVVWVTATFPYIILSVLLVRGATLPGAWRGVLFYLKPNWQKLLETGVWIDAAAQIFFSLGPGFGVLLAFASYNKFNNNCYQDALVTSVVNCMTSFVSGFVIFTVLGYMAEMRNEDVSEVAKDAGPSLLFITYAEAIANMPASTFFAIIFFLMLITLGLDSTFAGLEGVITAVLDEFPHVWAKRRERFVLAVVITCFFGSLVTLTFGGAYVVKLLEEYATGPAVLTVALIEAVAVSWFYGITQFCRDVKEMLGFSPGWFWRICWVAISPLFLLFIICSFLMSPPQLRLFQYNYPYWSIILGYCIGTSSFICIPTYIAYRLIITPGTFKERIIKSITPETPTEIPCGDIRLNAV
The target in experiment [6] is T6, Alpha-1D adrenergic receptor (Homo sapiens, UniProt P25100).
T6 sequence (P25100 whole entry): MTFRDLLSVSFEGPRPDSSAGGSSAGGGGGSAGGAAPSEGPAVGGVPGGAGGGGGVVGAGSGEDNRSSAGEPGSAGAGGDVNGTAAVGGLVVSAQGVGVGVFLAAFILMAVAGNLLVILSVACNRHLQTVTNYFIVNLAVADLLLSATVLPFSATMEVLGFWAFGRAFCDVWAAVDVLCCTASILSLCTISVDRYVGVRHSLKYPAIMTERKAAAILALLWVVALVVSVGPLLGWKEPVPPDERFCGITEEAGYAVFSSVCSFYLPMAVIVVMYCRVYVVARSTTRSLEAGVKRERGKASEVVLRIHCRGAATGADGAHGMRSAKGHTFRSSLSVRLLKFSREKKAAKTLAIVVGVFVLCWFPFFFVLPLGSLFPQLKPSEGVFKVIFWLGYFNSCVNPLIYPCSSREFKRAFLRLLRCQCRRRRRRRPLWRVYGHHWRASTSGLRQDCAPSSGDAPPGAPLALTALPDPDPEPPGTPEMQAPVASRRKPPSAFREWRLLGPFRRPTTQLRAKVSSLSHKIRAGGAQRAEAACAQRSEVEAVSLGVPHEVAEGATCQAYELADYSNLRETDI
Put plainly: Displacement of [3H]Prazosin from human adrenergic alpha1D receptor.

Experiment [7] has as its target T5, Sodium-dependent serotonin transporter. Put plainly: Enhancing of [125I]RTI-55 binding to recombinant human SERT expressed in HEK293 cell membranes preincubated for 10 mins followed by radioligand addition measured after 90 mins by micro beta scintillation counting analysis.
For experiment [8], the target named is T3, Sodium-dependent dopamine transporter. Put plainly: Enhancing of [3H]mazindol binding to recombinant human DAT expressed in HEK293 cell membranes preincubated for 10 mins followed by radioligand addition measured after 90 mins by micro beta scintillation counting analysis. More on the design: concentration or dose not given beside the values. An outline of the steps: as §1

Experiment [9] concerns the target Sodium-dependent noradrenaline transporter (Homo sapiens, UniProt P23975). In words: Enhancing of [3H]mazindol binding to recombinant human NET expressed in HEK293 cell membranes preincubated for 10 mins followed by radioligand addition measured after 90 mins by micro beta scintillation counting analysis.
In experiment [10] the target is T3, Sodium-dependent dopamine transporter. In words: Enhancing of [3H]WIN35,428 binding to recombinant human DAT expressed in HEK293 cell membranes at 10 uM pre-incubated for 10 mins before radioligand addition and measured 90 mins after radioligand addition by micro beta scintillation counting analysis relative to control.

Structures are written as SMILES. The source made the active and inactive calls. No cut-off for these calls is given here.

T3 sequence (Q01959 whole entry): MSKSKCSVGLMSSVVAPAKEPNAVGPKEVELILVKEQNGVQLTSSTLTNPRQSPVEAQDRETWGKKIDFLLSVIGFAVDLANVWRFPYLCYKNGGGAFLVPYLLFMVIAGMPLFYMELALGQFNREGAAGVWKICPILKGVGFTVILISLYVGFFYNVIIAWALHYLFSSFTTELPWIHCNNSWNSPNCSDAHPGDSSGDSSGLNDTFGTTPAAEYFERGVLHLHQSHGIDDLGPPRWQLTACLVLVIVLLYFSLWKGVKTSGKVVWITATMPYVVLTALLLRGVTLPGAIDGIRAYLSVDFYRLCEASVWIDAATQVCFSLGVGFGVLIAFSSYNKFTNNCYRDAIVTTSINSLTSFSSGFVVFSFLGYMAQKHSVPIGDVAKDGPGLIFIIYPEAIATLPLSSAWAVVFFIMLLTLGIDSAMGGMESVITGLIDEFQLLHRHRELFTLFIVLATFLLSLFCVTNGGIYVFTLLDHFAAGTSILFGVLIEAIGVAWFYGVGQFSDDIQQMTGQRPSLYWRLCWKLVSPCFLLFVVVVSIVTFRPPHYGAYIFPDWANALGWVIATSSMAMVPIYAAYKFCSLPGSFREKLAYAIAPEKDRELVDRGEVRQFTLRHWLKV
Sodium-dependent noradrenaline transporter, sequence (P23975 whole entry): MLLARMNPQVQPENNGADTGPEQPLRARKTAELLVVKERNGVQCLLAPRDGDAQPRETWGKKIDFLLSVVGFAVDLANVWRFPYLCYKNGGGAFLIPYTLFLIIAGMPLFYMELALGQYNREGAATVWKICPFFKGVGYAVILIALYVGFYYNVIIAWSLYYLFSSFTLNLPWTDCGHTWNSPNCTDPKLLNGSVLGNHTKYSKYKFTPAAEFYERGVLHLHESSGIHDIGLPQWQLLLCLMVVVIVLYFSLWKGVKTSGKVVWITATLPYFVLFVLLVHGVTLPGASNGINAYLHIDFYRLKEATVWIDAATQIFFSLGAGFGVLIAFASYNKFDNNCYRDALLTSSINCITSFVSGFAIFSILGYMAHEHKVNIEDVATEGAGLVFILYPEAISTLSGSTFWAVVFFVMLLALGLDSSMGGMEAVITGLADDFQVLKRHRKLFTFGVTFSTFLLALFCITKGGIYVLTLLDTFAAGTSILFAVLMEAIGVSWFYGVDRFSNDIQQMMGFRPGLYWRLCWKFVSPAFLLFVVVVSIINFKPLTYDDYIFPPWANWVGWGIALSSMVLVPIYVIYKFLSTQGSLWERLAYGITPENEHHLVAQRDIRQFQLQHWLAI

The term Ki denotes a dissociation constant, usually derived from enzyme kinetics or from competition with a known ligand. What is called EC50 is the concentration needed to bring the measured effect to its halfway point. For `CNc1nc(C#Cc2ccc(Cl)s2)nc2c1ncn2[C@@H]1O[C@H](C(=O)OC)[C@@H](O)[C@H]1O`, the inhibition constant (Ki) in experiment [1] is more than 10 µM; in experiment [2] it was more than 10 µM; in [4] it was 5 to 10 µM; at Adenosine receptor A3, 0.034 µM; in [6] it was more than 10 µM. In addition, the figures for the Activity in experiment [3], in [8] and in experiment [10] were 312%, 269% and 220%, respectively. For the same compound, the EC50 in experiment [3] (read-out: EC50) is 0.127 µM; in [5] it was more than 10 µM; in experiment [7] (read-out: EC50), more than 10 µM; in experiment [8] (read-out: EC50), 0.86 µM. For the same compound, the outcome in experiment [7] and in experiment [9] was inactive.
